Results pooled from the literature.

SMILES | target | assay | test system | setting | endpoint | result
COc1ncccc1-c1cnn2ccc(N3CCN(C(=O)OC(C)C)CC3)nc12 | Serine/threonine-protein kinase SBK1 (SBK1, Homo sapiens, UniProt Q52WX2) | binding, competition with immobilised ligand | – | 1 µM | remaining binding | 84%
CCCCCCCCCCCCCC(=O)O[C@@H]1[C@@H](C)[C@@]2(O)[C@@H](C=C(CO)C[C@]3(O)C(=O)C(C)=C[C@@H]23)[C@@H]2C(C)(C)[C@]12OC(C)=O | Adenosine receptor A2b (Adora2b, Rattus norvegicus, UniProt P29276) | cAMP, agonist | H9c2 | – | Emax | 19.6%
Cc1nn(C)cc1-c1nc2c(N3CCN(Cc4ccc(Cl)cc4)CC3)c(Cl)cnc2[nH]1 | Tyrosine-protein kinase Tec (TEC, Homo sapiens, UniProt P42680) | binding, competition with immobilised ligand | – | 1 µM | remaining binding | 100%
Cn1c(=O)n(CCC(C)(C)O)c2cc(Nc3nc(N4CCCC(CO)C4)ncc3Cl)ccc21 (stereo not drawn) | B-cell lymphoma 6 protein (BCL6, Homo sapiens, UniProt P41182) | protein level, degrader | SU-DHL-4 | – | Dmax | ~60%
C[C@H](C(=O)N[C@H]1COc2ccccc2[C@@H]1S(C)(=O)=O)c1ccc(F)cc1 | Beta-3 adrenergic receptor (ADRB3, Homo sapiens, UniProt P13945) | cell-free assay | – | 10 µM | inhibition | -12%
C#Cc1n[nH]c2c(-c3cn([C@@H](C)c4ccccn4)c(=O)[nH]c3=O)cc(F)cc12 | Serine/threonine-protein kinase PAK 4 (PAK4, Homo sapiens, UniProt O96013) | enzyme activity, inhibitor | – | 0.1 µM | inhibition | 0.2%
CCN(CC)CCCC[C@H](NC(=O)[C@H](CC(C)C)NC(=O)[C@H](C)NC(=O)[C@H](Cc1ccccc1)NC(=O)c1ccc(C(C)(C)C)cc1)C(=O)N[C@@H](CO)C(=O)OC | Bromodomain-containing protein 2, BD1 (BRD2, Homo sapiens, UniProt P25440) | thermal stability, DSF | – | 25 µM | ΔTm | 0.19 °C
C#Cc1n[nH]c2c(-c3cn([C@@H](C)c4ccccc4)c(=O)[nH]c3=O)cc(F)cc12 | Serine/threonine-protein kinase Sgk1 (SGK1, Homo sapiens, UniProt O00141) | enzyme activity, inhibitor | – | 0.1 µM | inhibition | -1.8%
Nc1ncc(-c2nc(N3CCOCC3)nc(N3CCOCC3)n2)c(C(F)F)n1 | Calcium/calmodulin-dependent protein kinase type II subunit gamma (CAMK2G, Homo sapiens, UniProt Q13555) | binding, competition with immobilised ligand | – | 10 µM | remaining binding | 73%
